Test results: ChEMBL document CHEMBL4613263, “Optimization of Tetrahydroindazoles as Inhibitors of Human Dihydroorotate Dehydrogenase and Evaluation of Their Activity and In Vitro Metabolic Stability” (J Med Chem, 2020)
pIC50: −log10 of the molar value. Values after ≈ are worked out from the molar mass of the structure shown. Active and inactive are the calls of the source. The calls are words filed in the database; no cut-off is given here.

How the values were obtained:
[1] = Kinetic aqueous solubility of compound in Prima HT solution at pH 7.4 incubated for 4 hrs by UV-spectrophotometry; format: physicochemical; conditions: read-out: Kinetic_solubility
Procedure, shortened: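 20 mM DMSO stocks diluted 100× into Prima HT buffer at pH 7.4 and shaken 4 h at rt. Samples filtered through 0.22 µm, mixed 1:1 with isopropanol and scanned by UV from 190–400 nm against stock reference standards.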

[2] = species on record: Homo sapiens; experiment: Antiproliferative activity against human ARN8 cells assessed as reduction in cell viability incubated with compound at higher concentration for 72 hrs in presence of 100 uM […], uridine by SRB assay; format: functional, cell-based
[3] = Metabolic stability in CD-1 mouse liver microsomes assessed as half life at 1 uM incubated for 60 mins by LC-MS/MS analysis; format: ADME, Microsome; conditions: for half-life at 1 µM: CD-1, mouse, liver microsomes
Procedure, shortened: (§1)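 Compound at 1 µM with 1.0 mg/mL human or mouse liver microsomes in 50 mM potassium phosphate pH 7.4, preincubated 5 min at 37 °C. Started with 1 mM NADPH (or blank buffer). Quenched with cold acetonitrile containing glipizide at 0, 5, 15, 30, 60 min. Parent loss tracked by LC-MS/MS in MRM mode; t½ = 0.693/k from slope of peak-area ratio versus time.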

[4] = Antiproliferative activity against human ARN8 cells assessed as reduction in cell viability incubated for 72 hrs by SRB assay; format: functional, cell-based; conditions: for pIC50: Homo sapiens, ARN8, 72 h, read-out: IC50
[5] = Cytotoxicity against human HNDF cells assessed as reduction in cell viability incubated for 72 hrs by SRB assay; format: cell-based; conditions: for pIC50: Homo sapiens, 72 h, read-out: IC50
Procedure, shortened: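 Human normal dermal fibroblasts seeded at 15×10^2 per well and left 24 h, then exposed to compound for 72 h with 0.1% DMSO final. Cells fixed with TCA at 4 °C for 1 h, stained with SRB, solubilized in 10 mM Tris and read at 490 nm. Values normalized to DMSO control. Tabulated means come only from experiments where IC50 fell below 10 000 nM.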

[6] = Cytotoxicity against human HNDF cells assessed as reduction in cell viability incubated with compound at higher concentration for 72 hrs in presence of 100 uM […], uridine by SRB assay; format: cell-based
Procedure, shortened: (§2)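 Normal dermal fibroblasts seeded at 15×10^2 per well and left 24 h, then treated 72 h in medium with 0.1% DMSO final plus 100 µM uridine. Fixed with TCA, stained with 0.4% SRB, dye dissolved in Tris and read at 490 nm. Growth/viability given as % of DMSO control; mean ± SD of three technical replicates.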

[7] = Metabolic stability in human liver microsomes assessed as half life at 1 uM incubated for 60 mins by LC-MS/MS analysis; format: ADME, Microsome; conditions: for half-life at 1 µM: liver microsomes; procedure, shortened: as §1
[8] = species on record: Homo sapiens; experiment: Antiproliferative activity against human ARN8 cells assessed as reduction in cell viability at 0.005 to 10 uM incubated for 72 hrs in presence of 100 uM […], uridine by SRB assay; format: functional, cell-based
[9] = Drug metabolism in CD-1 mouse liver microsomes assessed as hydroxylation-mediated M2 metabolite with m/z as 397.1 formation by measuring retention time at 10 uM incubated for 60 mins by LC-MS/MS analysis; format: ADME, Microsome; conditions: 1 h
Procedure, shortened: (§3)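 10 µM compound in 100 mM phosphate pH 7.4 with pooled female CD-1 mouse liver microsomes and NADPH, at 37 °C for 0, 10, 20, 40 and 60 min. Stopped with equal-volume cold acetonitrile, then centrifuged, dried and reconstituted. Metabolites and parent resolved on C18 UHPLC with ion-trap MS. Each peak reported as % of total (metabolite + parent) area.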

[10] = biological target: T1, Dihydroorotate dehydrogenase (quinone), mitochondrial (Homo sapiens, UniProt Q02127); experiment: Inhibition of DHODH in human ARN8 cells assessed as activation of p53-dependent transcription at 0.05 to 10 uM incubated for 16 hrs by CPRG assay; format: cell-based
T1 sequence (Q02127 whole entry): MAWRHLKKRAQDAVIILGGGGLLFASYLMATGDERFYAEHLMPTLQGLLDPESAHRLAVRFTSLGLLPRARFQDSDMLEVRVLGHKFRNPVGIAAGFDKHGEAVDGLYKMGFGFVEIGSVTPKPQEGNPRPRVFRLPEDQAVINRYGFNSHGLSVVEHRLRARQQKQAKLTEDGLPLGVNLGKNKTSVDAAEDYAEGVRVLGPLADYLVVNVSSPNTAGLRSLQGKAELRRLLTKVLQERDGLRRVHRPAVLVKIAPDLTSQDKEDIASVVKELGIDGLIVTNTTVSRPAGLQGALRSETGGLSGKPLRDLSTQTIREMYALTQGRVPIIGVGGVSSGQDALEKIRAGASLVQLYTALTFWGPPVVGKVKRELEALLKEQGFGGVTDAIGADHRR
Procedure, shortened: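 ARN8 cells carrying the RGCΔFos-LacZ p53 reporter seeded at 2×10^4 per well and left 24 h, then treated 16 h (0.1% DMSO final, ±100 µM uridine). Cells washed, lysed and frozen at −20 °C for at least 2 h. β-galactosidase measured with CPRG substrate at pH 7.5, read at 590 nm after 24 h. Result is fold change vs DMSO; mean ± SD of three technical replicates.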

[11] = Drug metabolism in CD-1 mouse liver microsomes assessed as disappearance of parent compound by measuring parent compound retention time at 10 uM incubated for 60 mins by LC-MS/MS analysis; format: ADME, Microsome; conditions: 1 h; procedure, shortened: as §3
[12] = Drug metabolism in CD-1 mouse liver microsomes assessed as hydroxylation-mediated M1 metabolite with m/z as 397.1 formation by measuring retention time at 10 uM incubated for 60 mins by LC-MS/MS analysis; format: ADME, Microsome; conditions: 1 h; procedure, shortened: as §3
[13] = Cytotoxicity against human HNDF cells assessed as reduction in cell viability incubated for 72 hrs in presence of 100 uM […], uridine by SRB assay; format: cell-based; procedure, shortened: as §2
[14] = biological target: DNA topoisomerase 2-alpha (Homo sapiens) (UniProt P11388); conditions: 20 uM
Chain of DNA topoisomerase 2-alpha (Homo sapiens) (P11388 whole entry): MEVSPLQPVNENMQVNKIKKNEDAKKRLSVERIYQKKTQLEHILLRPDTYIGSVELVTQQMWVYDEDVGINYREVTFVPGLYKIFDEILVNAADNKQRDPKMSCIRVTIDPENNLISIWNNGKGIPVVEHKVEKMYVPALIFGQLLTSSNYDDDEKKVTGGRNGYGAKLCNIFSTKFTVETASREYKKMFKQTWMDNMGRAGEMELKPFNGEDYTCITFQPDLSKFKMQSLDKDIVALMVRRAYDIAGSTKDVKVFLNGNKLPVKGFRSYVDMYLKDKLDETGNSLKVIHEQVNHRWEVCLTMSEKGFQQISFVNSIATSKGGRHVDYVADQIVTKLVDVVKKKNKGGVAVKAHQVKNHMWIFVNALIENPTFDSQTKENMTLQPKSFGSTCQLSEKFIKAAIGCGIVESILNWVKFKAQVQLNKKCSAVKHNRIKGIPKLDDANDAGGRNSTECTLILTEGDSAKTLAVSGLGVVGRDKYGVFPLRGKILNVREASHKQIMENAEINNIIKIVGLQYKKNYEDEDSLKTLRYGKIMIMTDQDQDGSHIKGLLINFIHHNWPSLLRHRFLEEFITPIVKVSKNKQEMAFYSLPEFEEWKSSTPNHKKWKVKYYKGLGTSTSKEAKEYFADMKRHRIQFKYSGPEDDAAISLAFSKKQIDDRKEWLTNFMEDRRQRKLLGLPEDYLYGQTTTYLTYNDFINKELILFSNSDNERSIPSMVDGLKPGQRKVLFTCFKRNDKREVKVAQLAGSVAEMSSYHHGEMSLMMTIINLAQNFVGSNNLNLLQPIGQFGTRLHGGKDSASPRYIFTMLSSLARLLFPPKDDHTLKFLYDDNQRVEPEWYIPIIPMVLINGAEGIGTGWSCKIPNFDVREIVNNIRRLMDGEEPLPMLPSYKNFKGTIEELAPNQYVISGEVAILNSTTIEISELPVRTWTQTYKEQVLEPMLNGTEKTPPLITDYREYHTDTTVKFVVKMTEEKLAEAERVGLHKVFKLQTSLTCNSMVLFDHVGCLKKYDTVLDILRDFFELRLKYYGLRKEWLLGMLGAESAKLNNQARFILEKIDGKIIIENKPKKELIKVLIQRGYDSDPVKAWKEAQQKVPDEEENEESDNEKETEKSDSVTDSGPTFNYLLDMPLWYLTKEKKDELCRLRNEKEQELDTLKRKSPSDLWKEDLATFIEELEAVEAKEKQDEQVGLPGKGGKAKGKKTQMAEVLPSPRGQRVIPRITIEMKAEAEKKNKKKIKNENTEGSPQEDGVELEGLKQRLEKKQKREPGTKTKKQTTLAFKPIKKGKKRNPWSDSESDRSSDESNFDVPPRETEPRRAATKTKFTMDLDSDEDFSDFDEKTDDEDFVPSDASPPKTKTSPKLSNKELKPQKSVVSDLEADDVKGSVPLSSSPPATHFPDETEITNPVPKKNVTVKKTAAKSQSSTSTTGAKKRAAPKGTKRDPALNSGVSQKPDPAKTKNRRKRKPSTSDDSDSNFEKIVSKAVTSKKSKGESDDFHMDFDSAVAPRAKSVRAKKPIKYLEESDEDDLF

[15] = biological target: DNA topoisomerase 2-alpha (Homo sapiens) (UniProt P11388); conditions: 20 uM; remark: listed apart in the source
[16] = biological target: DNA topoisomerase 2-alpha (Homo sapiens) (UniProt P11388); conditions: 20 uM; remark: listed apart in the source
[17] = biological target: T1, Dihydroorotate dehydrogenase (quinone), mitochondrial; experiment: Inhibition of DHOH in human ARN8 cells assessed as gammaH2AX level at 20 uM incubated for 1 hr in presence of pan-caspase inhibitor, Z-VAD-FMK by Western blot analysis; format: cell-based
Procedure, shortened: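 ARN8 cells treated 24 h at 20 nM, with 20 µM Z-VAD-FMK or vehicle added 4.5 h before harvest. Etoposide arm was 20 µM for 1 h alongside Z-VAD-FMK. Lysates normalized for protein and analysed by western blot for p53, p-Ser15 p53, γ-H2AX, H2AX and cleaved PARP (85 kDa) against stain-free total-protein loading.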

[18] = biological target: DNA topoisomerase 2-alpha (Homo sapiens) (UniProt P11388); conditions: 20 uM; remark: listed apart in the source
[19] = biological target: DNA topoisomerase 2-alpha (Homo sapiens) (UniProt P11388); conditions: 20 uM; remark: listed apart in the source
[20] = biological target: DNA topoisomerase 2-alpha (Homo sapiens) (UniProt P11388); conditions: 20 uM; remark: listed apart in the source
[21] = biological target: T1, Dihydroorotate dehydrogenase (quinone), mitochondrial; experiment: Inhibition of recombinant human DHODH using dihydroorotic acid as substrate measured for 68 mins by DCIP based colorimetric assay
[22] = biological target: T1, Dihydroorotate dehydrogenase (quinone), mitochondrial; experiment: Inhibition of recombinant human N-terminal His-tagged DHODH (31 to 395 residues) expressed in Escherichia coli expression system using dihydroorotic acid as substrate by DCIP assay

## Cc1ccccc1-n1ncc2c1CCC[C@H]2NC(=O)c1noc2c1CCCC2
[1]
  solubility kinetic at 4 h: 10 µM (≈ 3.76 µg/mL)
[2]
  inhibition: Active
[3]
  half-life at 1 µM: 6 min
[4]
  pIC50: 7.85
[5]
  pIC50: < 5.00
[6]
  Activity: Non-Toxic
[7]
  half-life at 1 µM: 23 min

## Cc1ccc(F)c(-n2ncc3c2CCC[C@H]3NC(=O)c2onc3c2CCCC3)c1
[4]
  pIC50: 6.70
[5]
  pIC50: 5.17

## O=C(N[C@@H]1CCCc2c1cnn2-c1ccccc1F)c1noc2c1CCCC2
[4]
  pIC50: 7.10
[5]
  pIC50: 5.00
[8]
  Activity: inactive

## O=C(N[C@H]1CCCc2c1cnn2-c1ccccc1F)c1noc2c1CCCC2
[4]
  IC50: Not Active
[5]
  IC50: Not Active

## O=C(NC1CCCc2c1cnn2-c1ccccc1F)c1ccccc1 (racemic)
[4]
  IC50: Not Active
[5]
  IC50: Not Active

## O=C(N[C@@H]1CCCc2c1cnn2-c1ccccc1F)c1onc2c1CCCC2
[1]
  solubility kinetic at 4 h: 15 µM (≈ 5.71 µg/mL)
[9]
  Retention_time: 4.3 min
[3]
  half-life at 1 µM: 8 min
[4]
  pIC50: 6.80
[10]
  inhibition: Active
[5]
  pIC50: < 5.00
[7]
  half-life at 1 µM: 85 min
[11]
  Retention_time: 5.3 min
[12]
  Retention_time: 4.1 min

## O=C(NC1CCCc2c1cnn2-c1ccccc1)c1noc2c1CCCC2 (racemic)
[4]
  pIC50: 6.37
[5]
  pIC50: 5.15

## O=C(N[C@@H]1CCCc2c1cnn2-c1ccccc1F)c1ncccn1
[4]
  IC50: Not Active
[5]
  IC50: Not Active

## Cc1ccnc(C(=O)N[C@@H]2CCCc3c2cnn3-c2ccccc2C)c1
[1]
  solubility kinetic at 4 h: 110 µM (≈ 38.1 µg/mL)
[3]
  half-life at 1 µM: 10 min
[4]
  pIC50: 7.21
[5]
  pIC50: < 5.00
[7]
  half-life at 1 µM: > 60 min
[13]
  Activity: Toxic
[8]
  Activity: inactive

## Cc1ccccc1-n1ncc2c1CCCC2NC(=O)c1noc2c1CCCC2 (racemic)
[2]
  inhibition: Active
[4]
  pIC50: 7.82
[5]
  pIC50: 5.07
[6]
  Activity: Non-Toxic
[13]
  Activity: Toxic
[8]
  Activity: inactive

## O=C(NC1CCCc2c1cnn2-c1ccccc1F)c1onc2c1CCCC2 (racemic)
[4]
  pIC50: 6.66
[5]
  pIC50: 5.05

## Cc1cccc(-n2ncc3c2CCCC3NC(=O)c2noc3c2CCCC3)c1C (racemic)
[2]
  inhibition: Active
[4]
  pIC50: 7.64
[5]
  pIC50: 5.11
[6]
  Activity: Non-Toxic
[13]
  Activity: Toxic
[8]
  Activity: inactive

## Cc1c(-c2ccc(-c3ccccc3F)cc2)nc2ccc(F)cc2c1C(=O)O [BREQUINAR]
[1]
  solubility kinetic at 4 h: 110 µM (≈ 41.3 µg/mL)
[3]; mouse, microsomes, 1 h, 1 µM
  Stability: Stable
[4]
  pIC50: 6.40
[5]
  pIC50: < 5.00
[7]
  half-life at 1 µM: > 60 min

## COc1cc([C@@H]2c3cc4c(cc3[C@@H](O[C@@H]3O[C@@H]5CO[C@@H](C)O[C@H]5[C@H](O)[C@H]3O)[C@H]3COC(=O)[C@H]23)OCO4)cc(OC)c1O
[14]
  inhibition: Active
[15]
  inhibition: Active
[16]
  inhibition: Active
[17]
  inhibition: Active
[18]
  inhibition: Active
[19]
  inhibition: Active
[20]
  inhibition: Active

## Cc1cccc(-n2ncc3c2CCCC3NC(=O)c2noc3c2CCCC3)c1 (racemic)
[4]
  pIC50: 6.77
[5]
  pIC50: 5.10

## O=C(N[C@H]1CCCc2c1cnn2-c1ccccc1F)c1ccccn1
[4]
  IC50: Not Active
[5]
  IC50: Not Active

## COC(=O)c1ccc(C(=O)NC2CCCc3c2cnn3-c2ccccc2F)nc1 (racemic)
[21]
  pIC50: < 5.00

## O=C(N[C@H]1CCCc2c1cnn2-c1ccccc1F)c1onc2c1CCCC2
[22]
  pIC50: 5.19
[4]
  IC50: Not Active
[10]
  inhibition: inactive
[5]
  IC50: Not Active

## O=C(N[C@@H]1CCCc2c1cnn2-c1ccccc1F)c1ccccn1
[3]
  half-life at 1 µM: 1 min
[4]
  pIC50: 6.03
[5]
  pIC50: < 5.00
[7]
  half-life at 1 µM: > 60 min

## O=C(N[C@@H]1CCCc2c1cnn2-c1ccccc1F)c1ncc2ccccn12
[4]
  pIC50: 7.42
[5]
  pIC50: 5.03

## O=C(N[C@@H]1CCCc2c1cnn2-c1ccccc1F)c1cc(C(F)(F)F)ccn1
[1]
  solubility kinetic at 4 h: < 5 µM
[3]
  half-life at 1 µM: 54 min
[4]
  pIC50: 6.96
[5]
  pIC50: < 5.00
[7]; microsomes, 1 h, 1 µM
  Stability: Stable
[13]
  Activity: Toxic
[8]
  Activity: inactive

## Cc1ccccc1-n1ncc2c1CCC[C@H]2NC(=O)c1onc2c1CCCC2
[4]
  pIC50: 7.14
[5]
  pIC50: < 5.00

## O=C(NC1CCCc2c1cnn2-c1ccccc1F)c1ccccn1 (racemic)
[4]
  pIC50: 5.27
[5]
  pIC50: < 5.00
